Source: PubChem BioAssay (Broad Institute)
The list is not random: actives were taken first. Their share in the collection is about 2.2%.
ERp5 inh: inhibitors of ERp5-driven insulin aggregation, primary screen, biochemical, turbidity, absorbance 650 nm, single point; 350,000 tested, 0.05% active; 90 min; Protein disulfide-isomerase A6 (Homo sapiens), Q15084; AID 651711, 2012; inhibition, % at 9.99 µM;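 active means mean replicate inhibition above about 25%, with every replicate also reaching it, limit read from the data, passing the limit was not always enough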
Target sequence (Q15084 whole entry, looked up): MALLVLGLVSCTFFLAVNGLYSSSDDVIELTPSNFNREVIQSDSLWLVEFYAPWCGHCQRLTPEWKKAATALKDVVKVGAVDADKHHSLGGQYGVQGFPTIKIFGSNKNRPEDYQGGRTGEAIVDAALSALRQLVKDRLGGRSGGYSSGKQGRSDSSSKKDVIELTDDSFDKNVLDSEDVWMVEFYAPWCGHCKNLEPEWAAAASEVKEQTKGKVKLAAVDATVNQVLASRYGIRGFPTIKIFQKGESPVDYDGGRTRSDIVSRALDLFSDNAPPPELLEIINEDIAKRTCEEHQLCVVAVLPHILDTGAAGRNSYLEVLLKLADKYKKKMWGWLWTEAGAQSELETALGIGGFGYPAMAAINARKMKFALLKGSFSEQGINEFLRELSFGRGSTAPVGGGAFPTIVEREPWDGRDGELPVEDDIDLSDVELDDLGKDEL
Env fusion inh: inhibitors of HIV-1 Env-driven cell-cell fusion, primary screen, HeLa-JRFL effector, CEM21 target cells, luciferase. inhibition, % at 12.3 µM. 360,000 tested, 1.1% active. AID 651610, 2012;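 active means mean replicate inhibition score of at least 50 and every replicate individually at or above 50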
FN deposit inh: inhibitors of fibronectin matrix deposition, primary screen, AH1F cells, Alexa488-fibronectin fluorescence, plate reader; AH1F fibroblasts, overnight; inhibition, % at 12.6 µM; 350,000 tested, 0.086% active; AID 743247, 2014;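 active means mean inhibition across replicates of 30% or more, regardless of how many single replicates reach that level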
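Schedule: 1 h cell adhesion before compound, then overnight fibronectin incubation; test system: AH1F fibroblast monolayer depositing Alexa488-labelled fibronectin into matrix; quantity: 10000 AH1F cells per well; probe or stimulus: fluorescent fibronectin at 24 nM final; signal: fluorescence, ex 485 nm, em 525 nm; evaluation: percent inhibition as loss of matrix-bound fibronectin fluorescence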
Ecoli rRNA inh: reduced GFP signal of wild-type E. coli, primary screen, bacterial rRNA inhibitor project, GFP/RFP fluorescence, OD600, single point; E. coli WT GFP vs humanized-ribosome RFP mutants, 24 h; stronger effect = lower value; DMSO median 0, no signal -100; GFP signal change (wild-type ribosome), % (test concentration not listed); 350,000 tested, 1.6% active; AID 720706, 2013;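 active means significant combined selectivity score with lowered wild-type GFP, culture density cut under 30%, mutant RFP and density less affected; inactive means any of these conditions unmet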
PvdQ inh: P. aeruginosa PvdQ acylase inhibitors, primary screen, biochemical, fluorescence, plate reader and imaging, single point. inhibition, % at 10 µM. 340,000 tested, 0.063% active. purified PvdQ acylase. PvdQ acylase [Pseudomonas aeruginosa LESB58]. AID 488965, 2010; in the data active means inhibition above about 30%, passing the limit was not always enough
PDI inh: inhibitors of human PDI, primary screen, biochemical, turbidity, single point, plate reader. Protein disulfide-isomerase (Homo sapiens), P07237. PDI insulin aggregation turbidity, A650, 90 min. inhibition, % at 10 µM. 350,000 tested, 0.052% active;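 active means mean inhibition across replicates of 30% or more, whatever share of single replicates reach that level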
Of the large screens only hits and unclear results are named; the others gave an inactive call; [ ] = remark or other dose.

O=C(CSc1nnc(COc2cccc3cccnc23)o1)N1CCCC1	none
O=C(O)CCCc1ccc2c(c1)CCc1ccccc1-2	Env fusion inh 63
O=P(OC1CCCCC1)(OC1CCCCC1)C(O)c1ccccc1 (configuration not stated)	Env fusion inh 61 (no result: ERp5 inh, Ecoli rRNA inh)
Nc1nc(F)nc2c1ncn2[C@@H]1O[C@H](CO)[C@@H](O)[C@H]1O	Env fusion inh 73 (no result: Ecoli rRNA inh)
Cc1[nH]c2ccccc2c1/C=N/NC(=O)Nc1ccccc1	Ecoli rRNA inh -20.1
C=CCn1c(SCC(=O)NCc2ccc3c(c2)OCO3)nc2scc(-c3ccc(F)cc3)c2c1=O	Env fusion inh 107 (no result: ERp5 inh, Ecoli rRNA inh)
Cc1cc(C)c2c(=O)n3c(nc2c1)C(Cc1ccc(O)cc1)NC(=O)c1cccnc1-3 (configuration not stated)	PDI inh 44 (no result: PvdQ inh)
C[C@@H]1CCCCO[C@@H](CN(C)Cc2ccc3c(c2)OCO3)[C@H](C)CN([C@@H](C)CO)C(=O)c2cc(NS(=O)(=O)c3cccs3)ccc2O1	none (no result: ERp5 inh, FN deposit inh, PvdQ inh, PDI inh)
O=[N+]([O-])c1ccc(N=Nc2c(Cl)cc(O)cc2Cl)cc1	Env fusion inh 85.1
CN(Cc1ccccc1)C(=O)CN(C)S(=O)(=O)c1ccc(F)cc1	none
CCOC(=O)CSc1nc(C)c2cc(C)c(C)cc2n1	none (no result: Ecoli rRNA inh)
Cc1ccc(S(=O)(=O)N(C)C[C@@H]2Oc3ncc(Br)cc3C(=O)N([C@@H](C)CO)C[C@@H]2C)cc1	Env fusion inh 58[16.7 µM] (no result: FN deposit inh, PvdQ inh, PDI inh)
Cc1cc2c(=O)n(Cc3ccco3)c(SCC(=O)c3ccc(Cl)s3)nc2s1	Env fusion inh 75.8 (no result: ERp5 inh, FN deposit inh, Ecoli rRNA inh)
COc1ccc(C(=O)Nc2ccc(Nc3ccccc3)cc2)cc1[N+](=O)[O-]	Ecoli rRNA inh -15
Cc1n(Cc2ccccc2)c2cc([N+](=O)[O-])ccc2[n+]1Cc1ccccc1	none
CCCn1c(SCC(=O)Nc2nc3c(s2)CCCC3)nc2c1c(=O)n(C)c(=O)n2C	none (no result: ERp5 inh, Ecoli rRNA inh)
CCCNC(=O)C[C@H]1C[C@H]2c3cc(NC(=O)Cc4ccncc4)ccc3O[C@H]2[C@H](CO)O1	Env fusion inh 88[16.7 µM] (no result: ERp5 inh, PvdQ inh, PDI inh)
Cc1ccc(S(=O)(=O)N(C)C[C@@H]2OCCCC[C@H](C)Oc3ccc(NC(=O)Cc4ccccc4)cc3C(=O)N([C@@H](C)CO)C[C@H]2C)cc1	none (no result: PvdQ inh, PDI inh)
O=C1C(=O)c2cccnc2-c2ncccc21	Env fusion inh 59.8, FN deposit inh 44.9 (no result: PvdQ inh, PDI inh)
CC(C)NC(=O)N[C@H]1CC[C@@H](CCNS(=O)(=O)c2ccc(Cl)cc2)O[C@@H]1CO	none (no result: FN deposit inh, PvdQ inh, PDI inh)
CC(C)NC(=O)N1Cc2cc(C(=O)NC3CCC3)nc(-c3cccc(-c4cccnc4)c3)c2[C@H]1CCO	none (no result: Env fusion inh, PvdQ inh, PDI inh)
C[C@H]1CN([C@@H](C)CO)C(=O)c2cc(NC(=O)Nc3ccc(C(F)(F)F)cc3)ccc2O[C@H]1CN(C)Cc1ccncc1	none (no result: Env fusion inh, FN deposit inh, Ecoli rRNA inh, PvdQ inh, PDI inh)
CC(C)NC(=O)Nc1ccc2c(c1)C(=O)N([C@@H](C)CO)C[C@H](C)[C@H](CN(C)Cc1ccc(C(F)(F)F)cc1)OCCCC[C@@H](C)O2	none (no result: PvdQ inh, PDI inh)
CN(c1ccccc1)S(=O)(=O)c1ccc(Cl)c(C(=O)Nc2nc3ccccc3[nH]2)c1	Env fusion inh 71.8 (no result: ERp5 inh, Ecoli rRNA inh)
O=C(NCCc1ccncc1)[C@@H]1[C@@H](CO)[C@@H]2Cn3c(ccc(C4=CCCCC4)c3=O)[C@H]1N2CC1CC1	none (no result: FN deposit inh, PvdQ inh, PDI inh)
COc1cccc(C(=O)Nc2ccc3c(c2)C(=O)N(C)C[C@H](OC)[C@H](C)CN(C(C)=O)[C@@H](C)CO3)c1	none (no result: PvdQ inh, PDI inh)
Cc1cc(C)cc(-n2cccc2/C=C2/C(=N)N3C(=NC2=O)SN=C3S(C)(=O)=O)c1	Ecoli rRNA inh -28 (no result: FN deposit inh)
C[C@@H]1CN([C@@H](C)CO)C(=O)c2cc(/C=C/c3ccccc3)cnc2O[C@@H]1CN(C)C	none (no result: PvdQ inh, PDI inh)
CCN(CC(=O)Nc1ccc(NC(C)=O)cc1)C(=O)/C=C/c1ccccc1	none
CCC(C)(C)NC(=O)C(OC(=O)c1ccco1)c1ccccc1OC (configuration not stated)	FN deposit inh 31 (no result: ERp5 inh, Ecoli rRNA inh)
O=[N+]([O-])c1ccc2c(c1)/C(=N\O)c1ccccc1-2	Ecoli rRNA inh -28
C(=Cc1cnc2ccccc2n1)c1ccc2c(c1)OCO2	Env fusion inh 68 (no result: PvdQ inh)
Cc1ccc2[nH]c(C)c(CCNC(=O)c3cc4cc([N+](=O)[O-])ccc4oc3=O)c2c1	none (no result: ERp5 inh, Ecoli rRNA inh)
CCCC#Cc1ccc2c(c1)O[C@@H](CN(C)C(=O)c1cnccn1)[C@H](C)CN([C@@H](C)CO)S2(=O)=O	none (no result: PvdQ inh, PDI inh)
COc1cccc(C(=O)CSc2nnc(COc3cccc4cccnc34)o2)c1	Ecoli rRNA inh -35 (no result: Env fusion inh, FN deposit inh)
CCc1ccc([C@@H]2CC=C(C(=O)O)CN2S(=O)(=O)c2ccc(C)cc2)cc1	Ecoli rRNA inh -23
O=C(NNc1ncnc2sccc12)c1ccc(Cl)cc1	none
CCN(CC)C(=O)Oc1nnc(SC(C)C)n1-c1ccc(Cl)c(Cl)c1	none
COc1ccc(CSc2nnnn2C)cc1F	none (no result: ERp5 inh, Env fusion inh, FN deposit inh, Ecoli rRNA inh)
Cc1csc2c(N3CCN(C(=S)Nc4ccc(C(F)(F)F)cc4)CC3)ncnc12	Ecoli rRNA inh -32
C[C@@H]1CCCCO[C@H](CN(C)S(=O)(=O)c2cn(C)cn2)[C@@H](C)CN([C@@H](C)CO)C(=O)c2cc(NC(=O)CCCN(C)C)ccc2O1	none (no result: FN deposit inh, PvdQ inh, PDI inh)
CCOCCCNC(=O)C(c1ccc(Cl)cc1)N(Cc1cccs1)C(=O)c1ccccn1 (configuration not stated)	Ecoli rRNA inh -23.0 (no result: FN deposit inh)
COc1ccc(NC(=O)C2CCCN(C(=O)NC3CCCCC3)C2)cc1OC (configuration not stated)	PvdQ inh 34 (no result: ERp5 inh, Ecoli rRNA inh)
C[C@H](O)C#Cc1cnc2c(c1)C(=O)N([C@H](C)CO)C[C@H](C)[C@H](CN(C)Cc1ccc(-c3ccccc3)cc1)O2	none (no result: PvdQ inh, PDI inh)
CCN1C(=O)Nc2cccc3cccc1c23	Env fusion inh 62
Cc1nc2c(-c3ccccc3)c[nH]n2c(=O)c1Cc1ccccc1	Ecoli rRNA inh -20 (no result: FN deposit inh)
CCOC(=O)[C@@H]1[C@H]2COc3cc(OC)ccc3[C@H]2N2C(=O)N(c3ccc(C(F)(F)F)cc3)C(=O)[C@]12C	Env fusion inh 109
C[C@H](CO)N1C[C@H](C)[C@H](CN(C)Cc2cncnc2)Oc2cc(-c3ccncc3)ccc2S1(=O)=O	none (no result: PvdQ inh, PDI inh)
Cc1ccc(C2C(C(=O)c3cccs3)=C(O)C(=O)N2c2cccc(C)n2)cc1 (configuration not stated)	Ecoli rRNA inh -14.7
C=C[C@@H]1c2ccccc2N(S(=O)(=O)c2ccc(C)cc2)[C@H](c2ccc(C(F)(F)F)cc2)C1(C#N)C#N	Env fusion inh 56
COC(=O)C[C@H]1C[C@H]2c3cc(NC(=O)Cc4ccncc4)ccc3O[C@H]2[C@@H](CO)O1	none (no result: PvdQ inh)
COc1cccc(CN(C)C(=S)Nc2ccc(C)c(C)c2)c1	Ecoli rRNA inh -25
